Rows were chosen to be rich in hits. Some 2.1% of all compounds tested hit in one or more screens of this group.
RanGTP-Impb inh: inhibitors of RanGTP-importin-beta interaction, primary screen, biochemical, FRET, CFP-Ran, YFP-importin-beta, homogeneous. Ran GTPase (GTP-bound) - importin-beta complex. cell-free CFP-Ran/YFP-importin-beta FRET ratio. inhibition, % (concentration not given with the values). actives 1.1% (n = 300,000). AID 2216, 2009;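 active = more than half of the replicate wells show a fall in the fluorescence ratio signal beyond about 16%, limit read from the data, passing the limit was not always enough; inconclusive = exactly half of the replicate wells pass the set limit; inactive = fewer than half of replicates pass the limit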;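 note: 0% = DMSO wells and 100% = Ran loaded with GDP instead of GTP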
Runt-SMMHC FRET: inhibitors of RUNX1 Runt–CBFb-SMMHC binding, primary screen, biochemical, FRET, Cerulean-Runt, Venus-CBFb-SMMHC, uHTS. Runt-related transcription factor 1 (Homo sapiens) + Core-binding factor subunit beta …. Cerulean-Runt/Venus-CBFb-SMMHC FRET ratio 530/480, 1 h. inhibition, % at 20 µM. actives 0.74% (n = 220,000);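 active = mean inhibition across duplicate retests at 20 µM reaching about 50%, limit read from the data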;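 note: 0% = DMSO wells and 100% = wells with excess untagged CBFb-SMMHC; inhibitors lower the FRET ratio by blocking Runt binding to CBFb-SMMHC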
pCIP destab: p/CIP-EGFP fusion destabilizers, primary screen, fluorescence, F442A cells. 16 h. decrease of EGFP signal, % at 10 µM. actives 0.01% (n = 290,000);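 active = EGFP signal decrease of at least 30% at 10 µM or well 3 SD below plate mean, unless failing retest; inactive = the rest, including hits failing retest or dose response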
Hck-Nef inh: inhibitors of Nef-activated human Hck kinase, primary screen, biochemical, Z-Lyte FRET, 384-well, Hck-YEEI | actives 0.68% (n = 220,000) | inhibition, % at 20 µM | Recombinant Hck-YEEI plus Nef, Z-Lyte FRET kinase assay;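 active = Hck-Nef kinase inhibition above about 50%, limit read from the data; inactive = inhibition below that limit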;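 note: 0% = DMSO with Hck plus Nef and 100% = Hck alone without Nef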
DSG3 Ab inh: inhibitors of pemphigus antibody binding to DSG3, primary screen, biochemical, bead-based, flow cytometry, scFv-GFP | binding (percent of control), % at 10 µM | DSG3-coupled beads, scFv-anti-DSG3-GFP binding; active compounds read low | Desmoglein-3 (Homo sapiens), P32926 | actives 0.48% (n = 310,000);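 active = binding more than 3 SD below its plate's average and above zero; inconclusive = below that plate limit but binding exactly zero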;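 note: hits lower antibody fragment binding to DSG3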
Runt-CBFb FRET: inhibitors of RUNX1 Runt–CBFb binding, primary screen, biochemical, FRET, Cerulean-Runt, Venus-CBFb, uHTS | Runt-related transcription factor 1 (Homo sapiens) + Core-binding factor subunit beta … | Cerulean-Runt/Venus-CBFb FRET ratio 530/480, 1 h | inhibition, % at 20 µM | actives 0.46% (n = 220,000);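 active = inhibition over about 50% at 20 µM in the single-dose screen, limit read from the data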;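 note: 0% = DMSO wells and 100% = excess unlabeled CBFb competitor control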
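Assay system: Cerulean-tagged RUNX1 Runt domain (FRET donor) fusion protein / Amount: 100 nM each of Venus-CBFb and Cerulean-Runt domain / Medium: Tris buffer pH 7.5 with salts and BSA / Also added: Venus-CBFb 100 nM / Schedule: 1 h complex formation plus 1 h compound treatment, room temperature / Signal: FRET fluorescence / Read-out: loss of energy transfer signal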
* = called active by the depositor; u = inconclusive; x = no result shown; + = active, no number.

SMILES | RanGTP-Impb inh | Runt-SMMHC FRET | pCIP destab | Hck-Nef inh | DSG3 Ab inh | Runt-CBFb FRET
COc1ccc(S(=O)(=O)C(C#N)c2nc3ccccc3nc2N2CCC(C)CC2)cc1 (configuration not stated) | 27* | -6 | -1 | x | x | -1
CN1C[C@@H]2[C@@H]3C(=O)N(Cc4ccccc4)C(=O)[C@@H]3[C@](C)(C1=O)N2C(=O)c1ccccc1 | x | x | x | x | 99 | x
COc1ccc(NC(=O)c2cc3c(=O)n(C)c4ccccc4c3n2C)cc1OC | -5 | -2 | 1 | 1 | 81 | 4
CCn1nnc2cc(C(=O)Nc3cc(Cl)ccc3C)ccc21 | x | x | x | x | 95 | x
CC1(C)CC(=O)C(C=Nc2cccc(/N=C/C3=C(O)CC(C)(C)CC3=O)n2)=C(O)C1 | 32* | 7 | -7 | 1 | x | 3
Cn1c(=O)c2nc(NCc3ccccc3)cnc2n(C)c1=O | 75* | 38 | -3 | 3 | 106 | 12
CCOC(=O)N1CC=C2C(C#N)=C(N)C(C#N)(C#N)[C@H](c3ccccc3OCC)[C@H]2C1 | 3 | -1 | -15 | 6 | 103 | 0
O=C(O)c1ccc(-n2ncc3c2/C(=C\c2cccc([N+](=O)[O-])c2)CC3)cc1 | x | x | x | x | 34* | x
CCCCN(CC)Cc1c(O)ccc2c3c(c(=O)oc12)CCC3 | -3 | 73* | 3 | + | 104 | 37
Cc1cccc(N2CCN(C(=O)c3ccc4nc(-c5ccco5)c(-c5ccco5)nc4c3)CC2C)c1 (configuration not stated) | 35* | -15 | -3 | 9 | x | 13
CNC(C)C#Cc1ccc2sc3cccc(OC)c3c(=O)c2c1 (configuration not stated) | 38* | x | -14 | x | 102 | x
O=C1COc2ccc(C(=O)COC(=O)CNC(=O)c3ccccc3)cc2N1 | 2 | 2 | -1 | 10 | 100 | 1
O=C(Cc1cccs1)Nc1ccc(NC(=O)c2ccco2)cc1 | 0 | 5 | 2 | -2 | -21* | -2
COc1ccc(C2/C(=C(/O)c3ccc4c(c3)CC(C)O4)C(=O)C(=O)N2Cc2cccnc2)cc1 (configuration not stated) | 1 | x | -14 | x | 104 | x
O=C(CCc1ccccc1)NNc1cc(N2CCCCC2)nc(N2CCCCC2)n1 | 71* | -7 | -8 | 1 | 198 | -5
Cc1nn(C)c(C)c1/C=C/C(=O)c1ccc(Cl)cc1Cl | 2 | 3 | -18 | 27 | 103 | -2
COc1ccc(N2CCN(S(=O)(=O)c3ccc(C(=O)NC4CCCC4)cc3)CC2)cc1 | 0 | 3 | -21 | 0 | 75* | -4
Nc1cc(N)nc(SCc2cc(=O)oc3cc4c(cc23)CCC4)n1 | 31* | -2 | 0 | 15 | 102 | 0
N#CC1=C(SCc2ccccc2)NC(=O)CC1c1cccc(O)c1 (configuration not stated) | -6 | 1 | -6 | 1 | 83* | 0
CCC1(C2=CCCCC2)C(=O)NC(=S)N=C1N (configuration not stated) | x | x | x | x | 99 | x
Cc1ccc(Nc2c([N+](=O)[O-])ccc3nonc23)cc1C | -3 | x | 0 | x | 103 | x
Cc1cccc(NC(=O)Cn2cc(C(=O)C3CC3)c3ccccc32)c1C | 1 | x | -15 | x | -14* | x
CCOC(=O)c1cc(C(=O)NCc2ccc(Cl)cc2Cl)nn1C | 0 | -2 | -3 | 0 | 103 | -6
O=C(O)/C=C/C(O)c1ccc(Cl)cc1 (configuration not stated) | x | x | x | x | 95 | x
CC(C)[C@@H](CO)NS(=O)(=O)c1ccc(Br)cc1F | x | x | x | x | 103 | x
SMILES | RanGTP-Impb inh | Runt-SMMHC FRET | pCIP destab | Hck-Nef inh | DSG3 Ab inh | Runt-CBFb FRET
CC(=O)c1c(C)[nH]c(C(=O)OCC(=O)N(CC(C)C)C2CCS(=O)(=O)C2)c1C (configuration not stated) | x | x | x | x | 93 | x
COc1ccc(/C=C/C(=O)c2cc3cccc(OC)c3oc2=O)cc1 | -3 | 18 | -18 | 22 | 100* | 6
CC(C)N1CCc2c(sc(NC(=O)CCS(=O)(=O)c3ccccc3)c2C#N)C1 | 169* | x | -5 | x | 105 | x
Cc1c(C(=O)N(CCO)Cc2ccccc2)oc2c(F)cccc12 | 1 | x | -19 | x | 113 | x
Oc1cc(CNC2CCCCC2)c(O)cc1CNC1CCCCC1 | x | x | x | x | 83 | x
CN1CCc2c(sc(NC(=O)c3ccc(S(=O)(=O)N4CCc5ccccc54)cc3)c2C(N)=O)C1 | 3 | 14 | -8 | -45 | x | 7
Cc1occc1C(=O)N=Nc1c(O)n(C)c2ccccc12 | 1 | 1 | -1 | 2 | 84* | -3
CC(C)(C)c1ccc(C(=O)NNc2cc(N3CCOCC3)nc(N3CCOCC3)n2)cc1 | 85* | -6 | 0 | 18 | 109 | -1
O=C(CCCCCCC(=O)c1ccccc1)c1ccccc1 | -2 | 0 | -21 | 22 | 62* | -1
CCCn1nc(NC(=O)C(C)(C)C)c2cc3cc(OC)ccc3nc21 | 67* | x | -16 | x | 103 | x
CCc1c(C)sc2nc3c(C(=O)N4CCOCC4)cc(C(=O)c4cc(F)ccc4O)cn3c(=O)c12 | -1 | 0 | 3 | -15 | 119 | -7
Nc1ccc(C#Cc2ccc3oc4ccccc4c(=O)c3c2)cc1 | -3 | x | x | x | 102 | x
CCC(C)NC(=O)CC(C)C (configuration not stated) | 1 | 0 | -5 | 17 | 89 | 2
O=C(Cn1c(COc2ccccc2)nc2ccccc21)Nc1cccc(Cl)c1 | -1 | -1 | -2 | 1 | x | 0
CN(Cc1ccccc1)S(=O)(=O)CCNC(=O)c1ccc2c(c1)OCO2 | 2 | x | x | x | 106 | x
CCCCOc1ccc(C(=O)OCC(=O)NC2CCCC2)cc1 | -3 | x | -1 | x | 100 | x
O=C(NOC(=O)c1c(F)cccc1Cl)c1ccc(Cl)c(Cl)c1 | 7 | x | -1 | x | 114 | x
Cc1ccc(C)c(NC(=S)NC2CC3CCC(C2)N3Cc2ccco2)c1 (configuration not stated) | 0 | 4 | -5 | 1 | 80* | 0
Cc1cc2oc(=O)cc(CN(C)Cc3cccc(F)c3)c2cc1C | 1 | x | -6 | x | 93 | x
CCN(C)c1ccc(/C=N\n2nnnc2N)cc1 | -1 | 54* | 8 | 54* | x | 21
CCOc1cc(N2CCOCC2)c(OCC)cc1NC(=O)c1ccccc1C | 0 | 0 | 7 | 8 | 103 | 0
Cc1ccc(CNc2nc(N)c([N+](=O)[O-])c(Nc3ccc(F)cc3)n2)cc1 | 19* | 4 | -18 | 0 | 97 | 0
COc1cc(-c2onc3ccc(Br)cc23)cc(OC)c1OC | 10 | 111* | -30 | 22 | 99 | 67*
Cc1onc(-c2c(F)cccc2Cl)c1C(=O)OCN1C(=O)c2ccccc2C1=O | 0 | -1 | -1 | -8 | 105 | -1

High-throughput results as filed in PubChem BioAssay.
